Hits are enriched below; roughly 2.7% of the tested compounds scored in any of these assays.
OX1R antag-1 – OX1R (human) antagonism; O43613; OX1R-expressing cells, FRET antagonist read-out; inhibition, % at 6.6 µM; 1.8% of 330,000 active; AID 485270; in the data active means inhibition mostly above about 38%, no sharp cut-off; inactive means mostly below about 40%
Target sequence (O43613 whole entry, looked up): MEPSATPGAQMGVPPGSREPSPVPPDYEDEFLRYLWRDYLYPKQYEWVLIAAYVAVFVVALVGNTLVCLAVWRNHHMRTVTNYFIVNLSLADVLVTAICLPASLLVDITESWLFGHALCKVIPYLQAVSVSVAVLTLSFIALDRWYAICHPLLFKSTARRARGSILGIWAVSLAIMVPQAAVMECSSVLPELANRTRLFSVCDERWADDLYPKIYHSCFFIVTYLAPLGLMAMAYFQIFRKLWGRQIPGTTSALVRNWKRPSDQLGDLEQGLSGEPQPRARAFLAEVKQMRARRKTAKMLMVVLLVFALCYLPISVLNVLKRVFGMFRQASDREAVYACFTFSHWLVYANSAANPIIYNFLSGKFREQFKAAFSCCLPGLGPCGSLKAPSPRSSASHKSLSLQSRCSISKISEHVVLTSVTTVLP
OX1R antag-2 – blocks the human orexin 1 receptor; 0.43% of 330,000 active; inhibition, % at 5 µM; CHO/OX1R cells, Fluo-8 calcium fluorescence, orexin A; O43613;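 active means inhibition above its plate's threshold, mean inhibition of all tested compounds on the plate plus 3 SD, cut at about 37% in these data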
CHO parental Ca – signal in parental CHO cells, OX1R antagonist counter-screen; parental CHO-K1, ATP-induced calcium, Fluo-8 fluorescence; inhibition, % at 5.6 µM; 0.63% of 330,000 active; AID 463079;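 active means inhibition above that plate's mean sample inhibition plus 3 SD, cut at about 26% in these data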
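Assay system: untransfected parental CHO cell line. Also added: ATP agonist challenge. Dosing: one dose, 5.6 µM nominal. Measured by: Fluo-8 fluorescence. Read-out: % inhibition. Benchmarks: ATP wells versus no-ATP DMSO wells. Repeats: no replicates.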
V1aR counter – activates human V1a receptor in oxytocin agonist counter-screen. 0.25% of 320,000 active. CHO-V1R cells, Fluo-8 calcium fluorescence, agonist mode; 0% DMSO, 100% 3 nM vasopressin. activation, % at 3 µM. P37288;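 active means activation above the mean activation of all tested compounds plus 3 SD, per screening run, cut at about 20% in these data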;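 further: signal is peak over basal fluorescence ratio across a 100 second FLIPR read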
OXTR potentiator – human OXTR potentiation; CHO-OTR cells, Fluo-8 calcium fluorescence, potentiator mode; 0% = oxytocin EC15, 100% = EC100; activation, % at 3 µM; 0.061% of 320,000 active; AID 2445;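 active means activation above that plate's cutoff, the mean activation of tested compounds plus 3 SD, cut at about 6.6% in these data, passing the limit was not always enough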
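Assay system: CHO-OTR cells, human receptor / Also added: oxytocin at about EC15, sub-maximal agonist stimulus / Dosing: single dose, 3.0 µM nominal final compound concentration / Incubation: 6 min pre-incubation, 100 s read / Technique: Fluo-8 calcium dye fluorescence / Read-out: % activation vs EC15 and EC100 oxytocin / Benchmarks: EC15 oxytocin low, 75 nM oxytocin high / Replicates: singlicate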
OXTR ag – activates the human oxytocin receptor; activation, % at 3 µM; P30559; 0.32% of 320,000 active; CHO-OTR cells, Fluo-8 calcium fluorescence; normalized: DMSO 0%, oxytocin 100%;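 active means activation above the mean of all tested compounds plus 3 SD, cutoff set per screening run, cut at about 20% in these data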;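 further: peak over basal fluorescence ratio from a 100 s FLIPR kinetic read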
Numbers stand for hits.

O=C1c2ccccc2C(=O)c2c1ccc(C(=O)N1CCCCC1)c2NCCO was read as OX1R antag-1 inactive, OX1R antag-2 inactive, CHO parental Ca inactive, V1aR counter inactive, OXTR potentiator inactive and OXTR ag inactive.
`O=C(NCc1ccc(F)cc1)C1CCCN1S(=O)(=O)c1ccccc1C(F)(F)F` (centres undefined) gave OX1R antag-1 inactive, OX1R antag-2 inactive, CHO parental Ca inactive, V1aR counter inactive, OXTR potentiator inactive and OXTR ag inactive.
For C=CCn1c(SCCC)nc(O)cc1=O the results were OX1R antag-1 inactive, OX1R antag-2 inactive, CHO parental Ca inactive, V1aR counter 70, OXTR potentiator inactive and OXTR ag 48.
`COCCNC(=O)NC(=O)CN1CCN(C(c2ccccc2)c2ccccc2)CC1` gave OX1R antag-1 inactive, OX1R antag-2 inactive, CHO parental Ca inactive, V1aR counter inactive, OXTR potentiator inactive and OXTR ag inactive.
O=C(CSc1ccc(S(=O)(=O)N2CCOCC2)cn1)Nc1ccc(OC(F)F)cc1 was read as OX1R antag-1 inactive, OX1R antag-2 inactive, CHO parental Ca inactive, V1aR counter inactive, OXTR potentiator inactive and OXTR ag inactive.
CCOC(=O)C1=C(CSc2nc3ccccc3s2)NC(=O)NC1c1ccc(OC)cc1 (centres undefined) was read as OX1R antag-1 inactive, OX1R antag-2 inactive, CHO parental Ca inactive, V1aR counter inactive, OXTR potentiator inactive and OXTR ag inactive.
Screening Cc1ccc(C)c(N2CCN(C(=O)c3cc4ccccc4oc3=O)CC2)c1 returned OX1R antag-1 inactive, OX1R antag-2 inactive, CHO parental Ca inactive, V1aR counter inactive, OXTR potentiator inactive and OXTR ag inactive.
Screening CC(=O)c1cccc(N(C(=O)c2ccccn2)C(C(=O)NC2CCCCC2)c2ccccc2)c1 (centres undefined) returned OX1R antag-1 inactive, OX1R antag-2 inactive, CHO parental Ca inactive, V1aR counter inactive, OXTR potentiator inactive and OXTR ag inactive.
For O=C(NCc1ccco1)c1nc2nc(-c3cccs3)cc(C(F)(F)F)n2n1 the results were OX1R antag-1 70, OX1R antag-2 inactive, CHO parental Ca inactive, V1aR counter inactive, OXTR potentiator inactive and OXTR ag inactive.
For COc1ccc(S(=O)(=O)N2CCN(c3ccc(C)cc3C)CC2)cc1OC the results were OX1R antag-1 inactive, OX1R antag-2 inactive, CHO parental Ca 36, V1aR counter inactive, OXTR potentiator inactive and OXTR ag inactive.
`O=[N+]([O-])c1ccc(C2=Nc3cc(Cl)ccc3OC2)cc1` gave OX1R antag-1 inactive, OX1R antag-2 inactive, CHO parental Ca inactive, V1aR counter inactive, OXTR potentiator inactive and OXTR ag inactive.
`N=c1c(C(=O)NC2CCCCC2)cc2c(=O)n3ccccc3nc2n1CC1CCCO1` (centres undefined) gave OX1R antag-1 60, OX1R antag-2 inactive, CHO parental Ca inactive, V1aR counter inactive, OXTR potentiator inactive and OXTR ag inactive.
`COc1ccc(S(=O)(=O)N(C)CC(=O)Nc2ccc(C(F)(F)F)cc2)cc1Cl` gave OX1R antag-1 inactive, OX1R antag-2 inactive, CHO parental Ca 31.7, V1aR counter inactive, OXTR potentiator inactive and OXTR ag inactive.
`CCCN1CCC(=NNc2ccc(S(=O)(=O)N3CCOCC3)cc2[N+](=O)[O-])CC1` gave OX1R antag-1 71.2, OX1R antag-2 inactive, CHO parental Ca inactive, V1aR counter inactive, OXTR potentiator inactive and OXTR ag inactive.
Screening COc1ccc(C/C(N)=N/OC(=O)C(c2ccccc2)c2ccccc2)cc1OC returned OX1R antag-1 inactive, OX1R antag-2 54, CHO parental Ca inactive, V1aR counter inactive, OXTR potentiator inactive and OXTR ag inactive.
COC(=O)NNC(=O)C12CC3CC(CC(C3)C1)C2 was read as OX1R antag-1 inactive, OX1R antag-2 inactive, CHO parental Ca inactive, V1aR counter inactive, OXTR potentiator inactive and OXTR ag inactive.
`Oc1ccc(N=Nc2ccc3c(c2)OCCO3)c2cccnc12` gave OX1R antag-1 inactive, OX1R antag-2 48, CHO parental Ca 45, V1aR counter inactive, OXTR potentiator inactive and OXTR ag inactive.
For CC(C)(C)c1ccc(NC(=O)COc2ccc(-n3ccnc3)cc2)cc1 the results were OX1R antag-1 inactive, OX1R antag-2 62, CHO parental Ca 44, V1aR counter inactive, OXTR potentiator inactive and OXTR ag inactive.
For Cc1nc2ccc(C(=O)Nc3ccc(N(C)C)cc3)cc2s1 the results were OX1R antag-1 60.8, OX1R antag-2 inactive, CHO parental Ca inactive, V1aR counter inactive, OXTR potentiator inactive and OXTR ag inactive.
Cc1cccc(N2C(=O)C(O)=C(C(=O)c3cccs3)C2c2ccc(C(C)C)cc2)n1 (centres undefined) was read as OX1R antag-1 inactive, OX1R antag-2 inactive, CHO parental Ca inactive, V1aR counter 33, OXTR potentiator inactive and OXTR ag 33.
`Cc1ccn2c(-c3csc(NCc4ccccc4)n3)c(C)nc2c1` gave OX1R antag-1 inactive, OX1R antag-2 43.4, CHO parental Ca inactive, V1aR counter inactive, OXTR potentiator inactive and OXTR ag inactive.
CCC(=O)OCCNc1cc(Sc2nc3ccccc3s2)c2nonc2c1[N+](=O)[O-] was read as OX1R antag-1 51.8, OX1R antag-2 59.5, CHO parental Ca 61.0, V1aR counter inactive, OXTR potentiator inactive and OXTR ag inactive.
CCOc1ccccc1OCC(=O)OCC(=O)NNC(=O)c1ccc([N+](=O)[O-])cc1 was read as OX1R antag-1 55, OX1R antag-2 inactive, CHO parental Ca inactive, V1aR counter inactive, OXTR potentiator inactive and OXTR ag inactive.
Screening C=C(C)c1cc2c(ccc3ccc(=O)oc32)o1 returned OX1R antag-1 75, OX1R antag-2 inactive, CHO parental Ca inactive, V1aR counter inactive, OXTR potentiator inactive and OXTR ag inactive.
For COCCCNC(=O)c1ccc([N+](=O)[O-])cc1 the results were OX1R antag-1 inactive, OX1R antag-2 inactive, CHO parental Ca inactive, V1aR counter inactive, OXTR potentiator inactive and OXTR ag inactive.
Screening COc1ccc(C(=O)O)cc1S(=O)(=O)NCc1ccncc1 returned OX1R antag-1 inactive, OX1R antag-2 inactive, CHO parental Ca inactive, V1aR counter inactive, OXTR potentiator inactive and OXTR ag inactive.
O=C(O)c1ccccc1NC(=O)c1cc(-c2ccccc2)nc2ccccc12 was read as OX1R antag-1 57.3, OX1R antag-2 inactive, CHO parental Ca inactive, V1aR counter inactive, OXTR potentiator inactive and OXTR ag inactive.
`Cn1c(=O)c2c(n(C)c1=O)=NC1(CCCCC1)ON=2` gave OX1R antag-1 71, OX1R antag-2 inactive, CHO parental Ca inactive, V1aR counter inactive, OXTR potentiator inactive and OXTR ag inactive.
Screening CCOC(=O)c1c(NC(=O)c2ccco2)sc2c1CCCCC2 returned OX1R antag-1 inactive, OX1R antag-2 inactive, CHO parental Ca inactive, V1aR counter inactive, OXTR potentiator inactive and OXTR ag inactive.
Screening O=[N+]([O-])c1c(NCc2ccco2)ccc2nonc12 returned OX1R antag-1 68, OX1R antag-2 inactive, CHO parental Ca inactive, V1aR counter inactive, OXTR potentiator inactive and OXTR ag inactive.
